ChEMBL document CHEMBL4342468, “Evolution of a 4-Benzyloxy-benzylamino Chemotype to Provide Efficacious, Potent, and Isoform Selective PPARα Agonists as Leads for Retinal Disorders” (J Med Chem, 2020)

What was measured:
[1] = target: T1, Peroxisome proliferator-activated receptor alpha (Homo sapiens) (UniProt Q07869); assay: Agonist activity at human PPARalpha expressed in nonhuman mammalian cells assessed as maximal increase in receptor transcriptional activity incubated for 22 to 24 hrs by luciferase reporter gene assay relative to GW590735; assay type: cell-based
T1 sequence (whole entry): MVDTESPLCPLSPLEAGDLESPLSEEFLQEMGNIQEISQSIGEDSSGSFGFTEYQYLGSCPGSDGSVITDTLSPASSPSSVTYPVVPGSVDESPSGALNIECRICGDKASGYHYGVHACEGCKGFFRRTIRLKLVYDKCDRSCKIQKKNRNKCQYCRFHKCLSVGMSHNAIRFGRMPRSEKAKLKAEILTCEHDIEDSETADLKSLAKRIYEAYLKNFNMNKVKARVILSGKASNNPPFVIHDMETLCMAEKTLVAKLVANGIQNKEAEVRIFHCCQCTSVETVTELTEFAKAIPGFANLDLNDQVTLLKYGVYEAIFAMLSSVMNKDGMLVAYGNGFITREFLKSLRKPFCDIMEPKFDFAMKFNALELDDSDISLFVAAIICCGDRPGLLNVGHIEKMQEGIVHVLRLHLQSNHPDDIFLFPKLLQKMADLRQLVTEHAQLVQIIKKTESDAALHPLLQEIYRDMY

[2] = target: T2, Peroxisome proliferator-activated receptor alpha (Homo sapiens, UniProt Q07869)
T2 sequence (Q07869 whole entry): T1 sequence (whole entry)

[3] = target: T3, Peroxisome proliferator-activated receptor delta (Homo sapiens, UniProt Q03181); assay: Agonist activity at human PPARdelta expressed in nonhuman mammalian cells assessed as increase in receptor transcriptional activity incubated for 22 to 24 hrs by luciferase reporter gene assay; assay type: cell-based
T3 sequence (Q03181 whole entry): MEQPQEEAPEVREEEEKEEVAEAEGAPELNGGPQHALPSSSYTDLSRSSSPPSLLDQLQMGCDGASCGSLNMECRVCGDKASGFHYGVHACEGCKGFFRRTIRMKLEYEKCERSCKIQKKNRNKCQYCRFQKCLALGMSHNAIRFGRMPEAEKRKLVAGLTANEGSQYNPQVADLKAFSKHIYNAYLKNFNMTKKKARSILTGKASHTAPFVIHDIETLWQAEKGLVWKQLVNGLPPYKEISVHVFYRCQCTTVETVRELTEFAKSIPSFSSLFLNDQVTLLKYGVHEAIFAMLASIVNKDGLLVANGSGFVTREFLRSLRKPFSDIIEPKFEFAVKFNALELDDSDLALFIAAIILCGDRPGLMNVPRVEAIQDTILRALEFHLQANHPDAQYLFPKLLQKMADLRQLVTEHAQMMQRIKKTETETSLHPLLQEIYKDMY

[4] = target: T4, Peroxisome proliferator-activated receptor gamma (Homo sapiens, UniProt P37231); assay: Agonist activity at human PPARgamma expressed in nonhuman mammalian cells assessed as increase in receptor transcriptional activity incubated for 22 to 24 hrs by luciferase reporter gene assay; assay type: cell-based
T4 sequence (P37231 whole entry): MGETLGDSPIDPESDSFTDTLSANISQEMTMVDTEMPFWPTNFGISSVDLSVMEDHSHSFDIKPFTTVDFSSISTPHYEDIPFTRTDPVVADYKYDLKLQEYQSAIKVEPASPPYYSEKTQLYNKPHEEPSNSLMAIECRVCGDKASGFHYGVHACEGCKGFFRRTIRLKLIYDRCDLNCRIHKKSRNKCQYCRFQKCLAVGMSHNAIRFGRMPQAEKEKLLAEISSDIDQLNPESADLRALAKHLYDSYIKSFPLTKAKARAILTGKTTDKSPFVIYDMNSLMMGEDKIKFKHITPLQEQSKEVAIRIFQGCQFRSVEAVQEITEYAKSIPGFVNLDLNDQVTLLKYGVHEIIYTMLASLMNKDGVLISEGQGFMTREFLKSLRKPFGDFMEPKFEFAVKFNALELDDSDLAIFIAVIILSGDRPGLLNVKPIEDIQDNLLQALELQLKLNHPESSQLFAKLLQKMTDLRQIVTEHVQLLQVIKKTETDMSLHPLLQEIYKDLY
Method in brief: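 Reporter cells (nonhuman mammalian, engineered PPAR receptor with luciferase linked to response promoter) pre-incubated 4–6 h at 37 °C, 5% CO2 in medium with 10% charcoal-stripped FBS. Medium replaced with compound-containing screening medium, 22–24 h at 37 °C, then luciferase detection reagent, luminescence read. Multi-point dose-response for EC50; mean ± SEM of at least two separate experiments in triplicate.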

Homo sapiens [5] = species on record: Homo sapiens; assay: Selectivity index, ratio of EC50 for human PPARdelta expressed in nonhuman mammalian cells to EC50 for human PPARalpha expressed in nonhuman mammalian cells measured after 22 to 24 hrs by luciferase reporter gene assay; assay type: cell-based
Method in brief: (§1)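 Reporter cells (non-human mammalian) expressing human PPARα, γ or δ linked to a luciferase reporter were pre-incubated 4–6 h at 37 °C, 5% CO2 in medium with 10% charcoal-stripped FBS. SI = EC50(PPARγ or δ)/EC50(PPARα).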

Homo sapiens [6] = species on record: Homo sapiens; assay: Selectivity index, ratio of EC50 for human PPARgamma expressed in nonhuman mammalian cells to EC50 for human PPARalpha expressed in nonhuman mammalian cells measured after 22 to 24 hrs by luciferase reporter gene assay; assay type: cell-based; method in brief: as §1
Rattus norvegicus = assay: Protection against STZ-induced diabetic retinopathy Brown Norway rat model assessed as reduction in vascular leakage by measuring retinal vascular permeability at 23 mg/kg, ip administered daily for 4 weeks starting at 2 weeks post STZ challenge measured per mg of total retinal protein by Evan blue dye based assay (reference value: 0.090 +/- 0.015 microg); assay type: functional
Method in brief: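 Male Brown Norway rats aged 8 weeks (legend: 7–8 weeks) made diabetic with STZ 55 mg/kg i.p.; blood glucose >350 mg/dl at day 3. Starting 2 weeks after STZ, daily i.p. compound or same-volume vehicle for 4 weeks. Under ketamine/xylazine, Evans blue 30 mg/ml at 1 µl/g given i.v. via femoral vein and circulated 2 h. Perfusion with 1% paraformaldehyde in citrate buffer, pH 4.2, at 37°C. Retina extracted in formamide 18 h at 70°C, ultracentrifuged, A620 read. Dye amount from a standard curve, normalized to total protein. Groups compared by Student's t-test, mean ± SD.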

[7] = Toxicity in STZ-induced diabetic retinopathy Brown Norway rat model assessed as liver weight at 23 mg/kg, ip administered daily for 4 weeks starting at 2 weeks post STZ challenge relative to body weight (reference value: 4.36 +/- 0.37%); assay type: organism-based; details: in vivo
[8] = target: T1, Peroxisome proliferator-activated receptor alpha (Homo sapiens); assay: Binding affinity to His tagged PPARalpha LBD (unknown origin) expressed in Escherichia coli Rosetta (DE3) assessed as change in entropy at 25 degree C by isothermal titration calorimetry
[9] = target: T1, Peroxisome proliferator-activated receptor alpha (Homo sapiens); assay: Binding affinity to His-tagged PPARalpha LBD (unknown origin) expressed in Escherichia coli Rosetta (DE3) assessed as change in enthalpy at 25 degree C by isothermal titration calorimetry

Row | SMILES | fold change (FC) [1] | EC50 [2] [nM] | further results
1 | OB(O)c1cccc(NCc2ccc(OCc3ccc(F)cc3)cc2)c1 | 0.1 |  | 
2 | O=C(O)c1cccc(NCc2ccc(OCc3ccc(C(F)(F)F)cc3)cc2)c1 | 0.9 | 960 | 
3 | O=C(O)c1cccc(NCc2ccc(OCCc3ccccc3)cc2)c1 | 0.9 |  | 
4 | CC(C)(Oc1cccc(NCc2ccc(OCc3ccc(F)cc3)cc2)c1)C(=O)O | 2 |  | 
5 | CS(=O)(=O)Nc1cccc(NCc2ccc(OCc3ccc(F)cc3)cc2)c1 | 0.1 |  | 
6 | O=C(O)c1cccc(NCc2ccc(OCc3ccc(F)cc3)c(OCc3ccc(F)cc3)c2)c1 | 1.4 | 810 | 
7 | O=C(O)c1ccc(NCc2ccc(OCc3ccc(F)cc3)cc2)cc1 | 0.4 |  | 
8 | CC(C)(Sc1cccc(NCc2ccc(OCc3ccc(F)cc3)cc2)c1)C(=O)O | 1.1 |  | 
9 | Fc1ccc(COc2ccc(CNc3cccc(-c4nnn[nH]4)c3)cc2)cc1 | 1.6 |  | 
10 | CC(C)(Oc1ccc(CNc2cccc(C(=O)O)c2)cc1)c1ccc(F)cc1 | 0.8 | 8520 | 
11 | O=C(O)c1cccc(NCc2ccc(OCc3ccccc3F)cc2)c1 | 1 |  | 
12 | O=C(O)c1cccc(NCc2ccc(OCc3ccc(F)cc3)c(F)c2)c1 | 1.7 |  | 
13 | O=C(O)c1cccc(NCc2ccc(OCc3ccc(F)c(F)c3)cc2)c1 | 1.2 | 360 | 
14 | O=C(O)c1cccc(NCc2ccc(OCc3cccc(F)c3)cc2)c1 | 1.2 | 1180 | 
15 | O=C(O)c1cc(NCc2ccc(OCc3ccc(F)cc3)cc2)ccc1F | 1.2 | 1610 | 
16 | Cc1cc(CNc2cccc(C(=O)O)c2)ccc1OCc1ccc(I)cc1 | 1.5 |  | 
17 | C[C@@H](Oc1ccc(CNc2cccc(C(=O)O)c2)cc1)c1ccc(F)cc1 | 0.6 | 25600 | 
18 | O=C(O)c1cc(F)cc(NCc2ccc(OCc3ccc(F)cc3)cc2)c1 | 1.1 | 580 | EC50 [3]: > 100000 nM; EC50 [4]: > 100000 nM; Ratio EC50 (Homo sapiens [5]): > 170; Ratio EC50 (Homo sapiens [6]): > 170
19 | Cc1cc(CNc2cccc(C(=O)O)c2)ccc1OCc1ccc(Br)cc1 | 1.3 |  | 
20 | O=C(NO)c1cccc(NCc2ccc(OCc3ccc(F)cc3)cc2)c1 | 0.6 |  | 
21 | Cc1cc(CN(C)c2cccc(C(=O)O)c2)ccc1OCc1ccc(F)cc1 | 2.1 | 67 | 
22 | O=C(O)c1cccc(NCc2ccc(OCc3ccc(F)cc3)cc2OCc2ccc(F)cc2)c1 | 1.2 | 930 | 
23 | Cc1cc(CNc2cccc(C(=O)O)c2)ccc1OCc1ccc(F)c(F)c1 | 1.6 |  | 
24 | O=C(O)c1cccc(NCc2ccc(OCc3cc(F)cc(F)c3)cc2)c1 | 1.1 |  | 
25 | CC(C)(Oc1ccc(C(=O)c2ccc(Cl)cc2)cc1)C(=O)O [FENOFIBRIC ACID] |  |  | Activity (Rattus norvegicus): 0.059 µg; Activity [7]: 5.79%

Row | SMILES | fold change (FC) [1] | EC50 [2] [nM] | further results
26 | Cc1cc(CNc2cc(F)cc(C(=O)O)c2)ccc1OCc1ccc(F)cc1 | 1.5 |  | 
27 | Cc1cc(CNc2cccc(C(=O)O)c2)ccc1OCc1ccc(F)cc1F | 1.4 |  | 
28 | O=C(O)c1cccc(NCc2ccc(OCc3ccc(F)cc3)cc2)c1 | 1.3 |  | EC50 [3]: > 100000 nM; EC50 [4]: > 100000 nM; -TdeltaS [8]: 0.98 kcal/mol; deltaH [9]: -8.18 kcal/mol
29 | COc1ccc(CCOc2ccc(CNc3cccc(C(=O)O)c3)cc2)cc1 | 0.9 |  | 
30 | CC(C)(Oc1cccc(NCc2ccc(OCc3ccc(C(F)(F)F)cc3)cc2)c1)C(=O)O | 1.2 |  | 
31 | O=C(O)c1cccc(NCc2ccc(OCc3ccc(F)cc3F)cc2)c1 | 1.2 | 540 | EC50 [3]: > 100000 nM; EC50 [4]: > 100000 nM; Ratio EC50 (Homo sapiens [5]): > 175; Ratio EC50 (Homo sapiens [6]): > 175
32 | N#Cc1ccc(COc2ccc(CNc3cccc(C(=O)O)c3)cc2)cc1 | 1 |  | 
33 | Cc1cc(OCc2ccc(F)cc2)ccc1CNc1cccc(C(=O)O)c1 | 1.2 | 1450 | 
34 | Cc1cc(CNc2cccc(OC(C)(C)C(=O)O)c2)ccc1OCc1ccc(F)cc1 | 1.6 |  | 
35 | COc1ccc(COc2ccc(CNc3cccc(OC(C)(C)C(=O)O)c3)cc2)cc1 | 1.8 |  | 
36 | CC(C)(Oc1ccc(NCc2ccc(OCc3ccc(F)cc3)cc2)cc1)C(=O)O | 1.8 |  | 
37 | O=C(O)c1cccc(NCc2ccc(OCc3ccc(Cl)cc3)cc2)c1 | 1.5 | 830 | 
38 | O=C(O)c1cc(Cl)cc(NCc2ccc(OCc3ccc(F)cc3)cc2)c1 | 1.1 |  | 
39 | O=C(O)c1cccc(NCc2ccc(OCc3ccc(F)cc3)c(Cl)c2)c1 | 1.5 |  | 
40 | O=C(O)c1cc(Br)cc(NCc2ccc(OCc3ccc(F)cc3)cc2)c1 | 1.4 | 1120 | EC50 [3]: > 100000 nM; EC50 [4]: > 100000 nM; Ratio EC50 (Homo sapiens [5]): > 100; Ratio EC50 (Homo sapiens [6]): > 100
41 | Cc1cc(CNc2cccc(C(=O)O)c2)ccc1OCc1ccc(Cl)cc1 | 1.2 |  | 
42 | Cc1ccc(C(=O)O)cc1NCc1ccc(OCc2ccc(F)cc2)cc1 | 0.3 |  | 
43 | O=C(O)c1cc(F)cc(NCc2ccc(OCc3ccc(F)cc3)c(Cl)c2)c1 | 1.8 | 52 | 
44 | C[C@H](Oc1ccc(CNc2cccc(C(=O)O)c2)cc1)c1ccc(F)cc1 | 1.6 |  | 
45 | O=C(O)c1cccc(NCc2ccc(OCc3ccc(I)cc3)cc2)c1 | 1.1 | 1450 | 
46 | O=C(O)c1cccc(NCc2ccc(OCc3ccc(Br)cc3)cc2)c1 | 1.3 | 970 | 
47 | NS(=O)(=O)c1cccc(NCc2ccc(OCc3ccc(F)cc3)cc2)c1 | 0.1 |  | 
48 | Cc1nc(-c2ccc(C(F)(F)F)cc2)sc1C(=O)NCc1ccc(OC(C)(C)C(=O)O)cc1 | 1 |  | -TdeltaS [8]: 4.9 kcal/mol; deltaH [9]: -14.1 kcal/mol
49 | CN(Cc1ccc(OCc2ccc(F)cc2)cc1)c1cccc(C(=O)O)c1 | 1.7 | 900 | 
50 | Cc1cc(CNc2cccc(C(=O)O)c2)ccc1OCc1cc(F)cc(F)c1 | 1.6 |  | 
